# B1: S-adenosylmethionine decarboxylase proenzyme (Rattus norvegicus), P17708 (protein)
# chain: MEAAHFFEGTEKLLEVWFSRQQSDASQGSGDLRTIPRSEWDVLLKDVQCSIISVTKTDKQEAYVLSESSMFVSKRRFILKTCGTTLLLKALVPLLKLARDYSGFDSIQSFFYSRKNFMKPSHQGYPHRNFQEEIEFLNAIFPNGAAYCMGRMNSDCWYLYTLDLPESRVINQPDQTLEILMSELDPAVMDQFYMKDGVTAKDVTRESGIRDLIPGSVIDATLFNPCGYSMNGMKSDGTYWTIHITPEPEFSYVSFETNLSQTSYDDLIRKVVEVFKPGKFVTTLFVNQSSKCRTVLSSPQKIDGFKRLDCQSAMFNDYNFVFTSFAKKQQQQS
# Columns and labels:
# [1] = target: T1, S-adenosylmethionine decarboxylase proenzyme (Rattus norvegicus) (UniProt P17708); assay: Tested for S-adenosyl-L-methionine decarboxylase activity recovered after 80 min of 0.2 nM compound in incubation media; assay type: functional; conditions: in the assay text read “0.2 mM” for “0.2 nM”
# T1 sequence (whole entry): B1 chain
# Outline: (§1)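 Partially purified rat liver AdoMetDC (ammonium sulfate, then MGBG-Sepharose) preincubated at 37 °C, pH 7.0, with BSA and 0.2 mM inhibitor, no reductant. Aliquots removed at 40 or 80 min, then assayed 30 min at 37 °C in phosphate pH 7.0 with 2.5 mM putrescine, DTT and 0.2 mM [1-14C]AdoMet. Released 14CO2 trapped and counted; activity given as % of buffer-only control at the same time.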
# [2] = target: T1, S-adenosylmethionine decarboxylase proenzyme (Rattus norvegicus); assay: Tested for S-adenosyl-L-methionine decarboxylase activity recovered after 40 min of 0.2 nM compound in incubation media; assay type: functional; conditions: in the assay text read “0.2 mM” for “0.2 nM”; outline: as §1
# [3] = target: T2, S-adenosylmethionine decarboxylase proenzyme (Rattus norvegicus, UniProt P17708); assay: Tested for inhibition against S-adenosyl-L-methionine decarboxylase from rat liver
# T2 sequence (P17708 whole entry): B1 chain
# Outline: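 Partially purified rat liver enzyme; 0.1 M sodium phosphate pH 7.0, 2.5 mM DTT, 2.5 mM putrescine; S-[1-14C]adenosyl-L-methionine at 2.0 × 10⁻⁶ to 1.60 × 10⁻⁴ M; inhibitor 6.25 × 10⁻⁵, 1.25 × 10⁻⁴, 2.50 × 10⁻⁴ M; 30 min, 37 °C; released 14CO2 trapped in ethanolamine and counted, blank-corrected; apparent Ki from short incubations.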
# [4] = target: T1, S-adenosylmethionine decarboxylase proenzyme (Rattus norvegicus); assay: Tested for S-adenosyl-L-methionine decarboxylase activity recovered after 80 min of 0.4 mM compound in incubation media
# [5] = target: T1, S-adenosylmethionine decarboxylase proenzyme (Rattus norvegicus); assay: Tested for S-adenosyl-L-methionine decarboxylase activity recovered after 40 min of 0.4 mM compound in incubation media
# [6] = target: T1, S-adenosylmethionine decarboxylase proenzyme (Rattus norvegicus); assay: Tested for S-adenosyl-L-methionine decarboxylase activity recovered after 40 min of 0.2 mM + 1 mM NaBH3CN compound in incubation media
# [7] = target: T1, S-adenosylmethionine decarboxylase proenzyme (Rattus norvegicus); assay: Tested for S-adenosyl-L-methionine decarboxylase activity recovered after 40 min of 0.2 mM compound in incubation media; assay type: functional
# Outline: (§2)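 Rat liver enzyme (105000g supernatant from livers of male Sprague-Dawley rats, ammonium sulfate 35–65% cut, methylglyoxal bis(guanylhydrazone)-Sepharose eluate) preincubated at 37 °C, pH 7.0, with 0.3 mg BSA, inhibitor 0, 0.2 or 0.4 mM, ±1.0 mM sodium cyanoborohydride. Aliquots taken at 0, 40, 80 min; activity assayed at 0.2 mM substrate; expressed as % of no-addition control.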
# [8] = target: T1, S-adenosylmethionine decarboxylase proenzyme (Rattus norvegicus); assay: Tested for S-adenosyl-L-methionine decarboxylase activity recovered after 40 min of 0.2 mM + 1 mM NaBH3CN compound in incubation media; assay type: functional; outline: as §2
# [9] = target: T1, S-adenosylmethionine decarboxylase proenzyme (Rattus norvegicus); assay: Tested for S-adenosyl-L-methionine decarboxylase activity recovered after 40 min of 0.4 mM compound in incubation media; assay type: functional; outline: as §2
# [10] = target: T1, S-adenosylmethionine decarboxylase proenzyme (Rattus norvegicus); assay: Tested for S-adenosyl-L-methionine decarboxylase activity recovered after 80 min of 0.4 mM compound in incubation media; assay type: functional; outline: as §2
# [11] = target: T1, S-adenosylmethionine decarboxylase proenzyme (Rattus norvegicus); assay: Tested for S-adenosyl-L-methionine decarboxylase activity recovered after 80 min of 0.2 mM compound in incubation media; assay type: functional; outline: as §2
# [12] = substrate: C[S+](CC[C@H](N)C(=O)[O-])C[C@H]1O[C@@H](n2cnc3c(N)ncnc32)[C@H](O)[C@@H]1O
Molecule,Activity [1],Activity [2],Ki [3],Activity [4],Activity [5],Activity [6],Activity [7],Activity [8],Activity [9],Activity [10],Activity [11],Km [12]
CC(N)CC[S+](C)C[C@H]1O[C@@H](n2cnc3c(N)ncnc32)[C@H](O)[C@@H]1O (some centres undefined),66%,75%,120 µM,42%,65%,21%,,,,,,
C[S+](CCC(C)(N)C(=O)O)C[C@H]1O[C@@H](n2cnc3c(N)ncnc32)[C@H](O)[C@@H]1O (some centres undefined),,,180 µM,,,,89%,50%,77%,62%,81%,
CN(CCCN)C[C@H]1O[C@@H](n2cnc3c(N)ncnc32)[C@H](O)[C@@H]1O,97%,95%,110 µM,97%,93%,94%,,,,,,
B1,,,,,,,,,,,,51.4 µM
